{"source": "ChEMBL document CHEMBL5674889", "about": "“Enhanced JunD/RSK3 signalling due to loss of BRD4/FOXD3/miR-548d-3p axis determines BET inhibition resistance” (2020)", "key": {"MDA-MB-231 [1]": {"tested_on": "MDA-MB-231", "assay": "Antiproliferative activity in human MDA-MB-231 cells assessed as cell growth in the presence of lapatinib at 1 uM by CellTiter-Glo luminescent cell viability assay", "format": "functional, cell-based", "procedure,_shortened": "(§1)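 BLBC cells seeded at 3000/well, adhered overnight, then exposed to JQ1 (1 μM) with or without an EGFR inhibitor (1 μM) for 48 h; control and RPS6KA2-shRNA clones tested. Viability by CellTiter-Glo luminescence, background-subtracted and normalized to DMSO-treated control; triplicates, mean ± SD, one-way ANOVA against JQ1 alone.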"}, "MDA-MB-231 [2]": {"tested_on": "MDA-MB-231", "assay": "Induction of apoptosis in human MDA-MB-231 cells expressing vector control assessed as necrotic cells at 1 uM by Annexin V-FITC flow cytometric analysis (reference value: 1.67%)", "format": "functional", "procedure,_shortened": "(§2)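 Stable clones (vector, RSK3-overexpressing or RPS6KA2-knockdown) treated ± JQ1 1 μM. Cells washed twice in PBS, resuspended at 1 × 10^6 cells/ml in binding buffer, stained with Annexin V-FITC and propidium iodide for 10 min at room temperature in the dark, then read by flow cytometry. Three independent experiments; one-way ANOVA.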"}, "BT-549 [3]": {"tested_on": "BT-549", "assay": "Effect on induction of RPS6KA2 transcription in human BT-549 cells assessed as JunD protein expression at 1 uM for 24 hrs by Western blot analysis", "format": "functional, cell-based"}, "[4]": {"target": "T1, Transcription factor JunD (Homo sapiens) (UniProt P17535)", "T1 sequence (whole entry)": "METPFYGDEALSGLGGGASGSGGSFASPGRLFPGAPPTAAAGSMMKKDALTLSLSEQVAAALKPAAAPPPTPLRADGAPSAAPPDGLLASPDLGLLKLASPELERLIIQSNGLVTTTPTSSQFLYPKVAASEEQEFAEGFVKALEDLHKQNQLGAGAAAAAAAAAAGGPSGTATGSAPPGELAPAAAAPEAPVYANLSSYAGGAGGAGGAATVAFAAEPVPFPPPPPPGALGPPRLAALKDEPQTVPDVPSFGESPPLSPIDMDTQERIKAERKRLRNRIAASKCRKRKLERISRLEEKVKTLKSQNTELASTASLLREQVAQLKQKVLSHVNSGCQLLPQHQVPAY", "assay": "Binding affinity of JunD in human BT-549 cells assessed RPS6KA2 expression at 1 uM for 24 hrs by ChIP analysis", "format": "cell-based"}, "MDA-MB-231 [5]": {"tested_on": "MDA-MB-231", "assay": "Induction of apoptosis in human MDA-MB-231 cells assessed as caspase-3 cleavage in the presence of osimertinib at 1 uM by Western blotting analysis", "format": "functional, cell-based"}, "BT-549 [6]": {"tested_on": "BT-549", "assay": "Antiproliferative activity in human BT-549 cells assessed as cell growth in the presence of gefitinib at 1 uM by CellTiter-Glo luminescent cell viability assay", "format": "functional, cell-based", "procedure,_shortened": "as §1"}, "BT-549 [7]": {"tested_on": "BT-549", "assay": "Antiproliferative activity in human BT-549 cells assessed as cell growth in the presence of erlotinib at 1 uM by CellTiter-Glo luminescent cell viability assay", "format": "functional, cell-based", "procedure,_shortened": "as §1"}, "BT-549 [8]": {"tested_on": "BT-549", "assay": "Effect on human BRD4-knockdown BT-549 cells assessed as miR-548d-3p expression at 1 uM by real-time PCR analysis", "format": "functional, cell-based"}, "BT-549 [9]": {"tested_on": "BT-549", "assay": "Effect on human BT-549 cells assessed as RPS6KA2 mRNA expression in the presence of miR-548d-3p at 1 uM by RT-PCR analysis", "format": "functional, cell-based"}, "MDA-MB-231 [10]": {"tested_on": "MDA-MB-231", "assay": "Effect of human RSK3-overexpressing MDA-MB-231 cells assessed as suppression of tumour sphere formation at 1 uM by Tumour sphere assay", "format": "functional, cell-based"}, "BT-549 [11]": {"tested_on": "BT-549", "assay": "Induction of apoptosis in human BT-549 cells at 1 uM by FACS assay", "format": "functional, cell-based", "procedure,_shortened": "as §2"}, "BT-549 [12]": {"tested_on": "BT-549", "assay": "Antiproliferative activity in human RPS6KA2-knockdown BT-549 cells assessed as cell viability at 1 uM for 48 hrs by CellTiter-Glo luminescent cell viability assay", "format": "functional, cell-based", "procedure,_shortened": "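CellTiter-Glo viability: stable overexpressing or shRNA clones (puromycin 1.0 μg/ml selection) seeded 3000 cells/well, adhered overnight, then exposed to 1 μM for 48 h. Luminescence is background-subtracted and normalised to DMSO-treated control. Triplicates, mean ± SD, one-way ANOVA. MDA-MB-231 cells are kept in DMEM and BT549 in RPMI-1640, each with 10% FBS.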"}, "MDA-MB-231 [13]": {"tested_on": "MDA-MB-231", "assay": "Effect on human RPS6KA2 knockdown MDA-MB-231 cells assessed as RSK3 protein expression at 1 uM for 24 hrs by Western blot analysis", "format": "functional, cell-based"}, "MDA-MB-231 [14]": {"tested_on": "MDA-MB-231", "assay": "Effect on human BRD4-knockdown MDA-MB-231 cells assessed as miR-548d-3p expression at 1 uM by real-time PCR analysis", "format": "functional, cell-based"}, "MDA-MB-231 [15]": {"tested_on": "MDA-MB-231", "assay": "Antiproliferative activity in human MDA-MB-231 cells assessed as cell growth in the presence of osimertinib at 1 uM by CellTiter-Glo luminescent cell viability assay", "format": "functional, cell-based", "procedure,_shortened": "as §1"}, "MDA-MB-231 [16]": {"tested_on": "MDA-MB-231", "assay": "Antiproliferative activity in human RPS6KA2-knockdown MDA-MB-231 cells assessed as cell growth at 1 uM by CCK-8 assay", "format": "functional, cell-based"}, "BT-549 [17]": {"tested_on": "BT-549", "assay": "Antiproliferative activity in human BT-549 cells assessed as cell growth in the presence of miR-548d-3p inhibitor at 1 uM by CCK-8 assay", "format": "functional, cell-based", "procedure,_shortened": "(§3)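 BLBC cells transfected with miR-548d-3p mimic or inhibitor, with or without JQ1; growth read by CCK-8 assay relative to DMSO-treated control, seeded at 3000/well. Triplicates, mean ± SD, one-way ANOVA.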"}, "BT-549 [18]": {"tested_on": "BT-549", "assay": "Antiproliferative activity in human BT-549 cells assessed as cell growth in the presence of AZ5104 at 1 uM by CellTiter-Glo luminescent cell viability assay", "format": "functional, cell-based", "procedure,_shortened": "as §1"}, "MDA-MB-231 [19]": {"tested_on": "MDA-MB-231", "assay": "Effect on human MDA-MB-231 cells assessed as miR-548d-5p expression at 1 uM by real-time PCR analysis", "format": "functional, cell-based"}, "BT-549 [20]": {"tested_on": "BT-549", "assay": "Antiproliferative activity in human BT-549 cells assessed as cell growth in the presence of miR-548d-3p at 1 uM by CCK-8 assay", "format": "functional, cell-based", "procedure,_shortened": "as §3"}, "MDA-MB-231 [21]": {"tested_on": "MDA-MB-231", "assay": "Antiproliferative activity in human JUND-knockdown MDA-MB-231 cells assessed as cell viability at 1 uM by CellTiter-Glo luminescent cell viability assay", "format": "functional, cell-based", "procedure,_shortened": "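Stable JUND-knockdown (shRNA, puromycin 1.0 μg/ml selection) or JUND-overexpressing clones and vector controls, seeded 3000 cells/well and adhered overnight, then given DMSO or JQ1 (1 μM) for 48 h. Read-out CellTiter-Glo luminescence normalized to DMSO control; triplicates, mean ± SD, one-way ANOVA.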"}, "MDA-MB-231 [22]": {"tested_on": "MDA-MB-231", "assay": "Effect on human RPS6KA2-knockdown MDA-MB-231 cells assessed as inhibition tumor sphere formation at 1 uM by Tumor sphere assay", "format": "functional, cell-based"}, "BT-549 [23]": {"tested_on": "BT-549", "assay": "Antiproliferative activity in human RPS6KA2-knockdown BT-549 cells assessed as cell growth at 1 uM by CCK-8 assay", "format": "functional, cell-based"}, "MDA-MB-231 [24]": {"tested_on": "MDA-MB-231", "assay": "Inhibition of FOXD3/-BRD4 protein-protein interaction in human MDA-MB-231 cells at 1 uM by Co-immunoprecipitation analysis", "format": "cell-based", "procedure,_shortened": "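Endogenous FOXD3 or BRD4 pulled down from MDA-MB-231 lysates with specific antibodies; partner detected by western blot.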"}, "BT-549 [25]": {"tested_on": "BT-549", "assay": "Effect on human BT-549 cells assessed as RSK3 […] expression at 1 uM for 24 hrs by Western blot analysis", "format": "functional, cell-based"}, "MDA-MB-231 [26]": {"tested_on": "MDA-MB-231", "assay": "Induction of apoptosis in human MDA-MB-231 cells at 1 uM by FACS assay", "format": "functional, cell-based", "procedure,_shortened": "as §2"}}, "note": "Active and inactive are the calls of the source. No cut-off for these calls is given here.", "data": [{"smiles": "Cc1sc2c(c1C)C(c1ccc(Cl)cc1)=N[C@@H](CC(=O)OC(C)(C)C)c1nnc(C)n1-2", "values": [{"measurement": "Activity", "setting": "MDA-MB-231 [1]", "value": "Active"}, {"measurement": "Activity", "setting": "MDA-MB-231 [2]", "value": 1.54, "unit": "%"}, {"measurement": "Activity", "setting": "BT-549 [3]", "value": "Active"}, {"measurement": "Activity", "setting": "[4]", "value": "Active"}, {"measurement": "Activity", "setting": "MDA-MB-231 [5]", "value": "Active"}, {"measurement": "Activity", "setting": "BT-549 [6]", "value": "Active"}, {"measurement": "Activity", "setting": "BT-549 [7]", "value": "Active"}, {"measurement": "Activity", "setting": "BT-549 [8]", "value": "Active"}, {"measurement": "Activity", "setting": "BT-549 [9]", "value": "Active"}, {"measurement": "Activity", "setting": "MDA-MB-231 [10]", "value": "Active"}, {"measurement": "Activity", "setting": "BT-549 [11]", "value": "Active"}, {"measurement": "Activity", "setting": "BT-549 [12]", "value": "Active"}, {"measurement": "Activity", "setting": "MDA-MB-231 [13]", "value": "Active"}, {"measurement": "Activity", "setting": "MDA-MB-231 [14]", "value": "Active"}, {"measurement": "Activity", "setting": "MDA-MB-231 [15]", "value": "Active"}, {"measurement": "Activity", "setting": "MDA-MB-231 [16]", "value": "Active"}, {"measurement": "Activity", "setting": "BT-549 [17]", "value": "Active"}, {"measurement": "Activity", "setting": "BT-549 [18]", "value": "Active"}, {"measurement": "Activity", "setting": "MDA-MB-231 [19]", "value": "Active"}, {"measurement": "Activity", "setting": "BT-549 [20]", "value": "Active"}, {"measurement": "Activity", "setting": "MDA-MB-231 [21]", "value": "Active"}, {"measurement": "Activity", "setting": "MDA-MB-231 [22]", "value": "Active"}, {"measurement": "Activity", "setting": "BT-549 [23]", "value": "Active"}, {"measurement": "inhibition", "setting": "MDA-MB-231 [24]", "value": "Active"}, {"measurement": "Activity", "setting": "BT-549 [25]", "value": "Active"}, {"measurement": "Activity", "setting": "MDA-MB-231 [26]", "value": "Active"}]}]}
